In ChEMBL document CHEMBL3734686, “Synthesis, Photophysical Properties, and Biological Evaluation of trans-Bisthioglycosylated Tetrakis(fluorophenyl)chlorin for Photodynamic Therapy” (J Med Chem, 2015):

Tests used:
[1] = test system: Urinary bladder; test: Drug uptake in BALB/c mouse bladder implanted with mouse 4T1 cells assessed per gram of tissue at 0.18 mg/kg, ip after 72 hrs by HPLC-based fluorescence analysis; format: ADME, organism-based; conditions: in vivo
Procedure, shortened: (§1)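 Female BALB/c mice bearing 4T1 thigh tumours received an i.p. dose in ethanol/PEG400/H2O (2/3/5) with 0.1% DMSO, or in saline, and were kept dark until killed. Tissues were weighed (100 mg), homogenised in CH3OH/DMSO/H2O (32/8/1) and centrifuged twice at 2300×g at 4°C. Supernatants were analysed by HPLC with fluorescence detection (λex 404/λem 654 nm or λex 400/λem 666 nm). n = 3 per time point.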

[2] = test system: 4T1; test: Drug uptake in mouse 4T1 cells implanted in BALB/c mouse assessed per gram of tissue at 0.18 mg/kg, ip after 72 hrs by HPLC-based fluorescence analysis; format: ADME, organism-based; conditions: in vivo
Procedure, shortened: (§2)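 Female BALB/c mice with 4T1 cells (1 × 10^6 in HBSS) implanted in left rear thigh; single i.p. dose, 7 in ethanol/PEG400/H2O (2/3/5) with 0.1% DMSO, mono-L-aspartyl chlorin e6 in saline; kept dark until sacrifice. Tissues washed, frozen, homogenized in CH3OH/DMSO/H2O (32/8/1), centrifuged 2300×g; supernatant analysed by HPLC with fluorescence detection; three animals per time point.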

[3] = Photocytotoxicity against human U87 cells assessed as cell survival preincubated for 24 hrs followed by irradiation at 16 J/cm2 measured at 24 hrs by WST-8 assay; format: functional, cell-based, U-87MG ATCC; conditions: U-87 MG, light or radiation study
Procedure, shortened: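 Cells (5 × 10^3/well) in DMEM with 10% FCS, 24 h at 37°C, 5% CO2; photosensitizer 1–50000 nM (1% DMSO final) for 24 h, washed, fresh medium. Irradiated with 100-W halogen lamp through λ>500 nm or λ>600 nm cutoff filter to 16 J·cm−2; WST-8 absorbance at 450 nm 24 h later, survival normalized to no-drug wells.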

[4] = Drug uptake in mitochondria of human Hela cells at 0.5 uM preincubated for 24 hrs followed by MitoTracker Green FM addition for 30 mins by CSLM analysis; format: ADME; conditions: 0.5 h
Procedure, shortened: (§3)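 HeLa cells (1 × 10^4) plated 24 h, incubated 24 h with 0.5 µM final photosensitizer (1% DMSO), washed, stained 30 min with 250 nM MitoTracker Green FM in HBSS at 37°C, fixed in 4% paraformaldehyde. Confocal imaging: red λex 488/λem 650 nm; green λex 488/λem 505–530 nm.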

[5] = Drug uptake in nucleus of human Hela cells at 0.5 uM preincubated for 24 hrs followed by MitoTracker Green FM addition for 30 mins by CSLM analysis; format: ADME, cell-based; conditions: 0.5 h; procedure, shortened: as §3
[6] = test system: Lung; test: Drug uptake in BALB/c mouse lung implanted with mouse 4T1 cells assessed per gram of tissue at 0.18 mg/kg, ip after 24 hrs by HPLC-based fluorescence analysis; format: ADME, organism-based; conditions: in vivo; procedure, shortened: as §1
[7] = test system: Kidney; test: Drug uptake in BALB/c mouse kidney implanted with mouse 4T1 cells assessed per gram of tissue at 0.18 mg/kg, ip after 24 hrs by HPLC-based fluorescence analysis; format: ADME, organism-based; conditions: in vivo; procedure, shortened: as §1
[8] = test system: Spleen; test: Drug uptake in BALB/c mouse spleen implanted with mouse 4T1 cells assessed per gram of tissue at 0.18 mg/kg, ip after 24 hrs by HPLC-based fluorescence analysis; format: ADME, organism-based; conditions: in vivo; procedure, shortened: as §2
[9] = test system: Heart; test: Drug uptake in BALB/c mouse heart implanted with mouse 4T1 cells assessed per gram of tissue at 0.18 mg/kg, ip after 48 hrs by HPLC-based fluorescence analysis; format: ADME, organism-based; conditions: in vivo; procedure, shortened: as §1
[10] = Drug uptake in BALB/c mouse large intestine implanted with mouse 4T1 cells assessed per gram of tissue at 0.18 mg/kg, ip after 48 hrs by HPLC-based fluorescence analysis; format: ADME, organism-based; conditions: in vivo; procedure, shortened: as §1

Compound: CN1CC2C3=N/C(=C(/c4c(F)c(F)c(S[C@@H]5O[C@H](CO)[C@@H](O)[C@H](O)[C@H]5O)c(F)c4F)C4=N/C(=C(/c5c(F)c(F)c(F)c(F)c5F)c5ccc([nH]5)/C(c5c(F)c(F)c(S[C@@H]6O[C@H](CO)[C@@H](O)[C@H](O)[C@H]6O)c(F)c5F)=C5/C=CC(=N5)C3c3c(F)c(F)c(F)c(F)c3F)C=C4)C2C1 (stereo not given in full)
- Drug uptake [1]: 8 ng
- Drug uptake [2]: 1.8 ng/g
- EC50 [3]: 0.1 nM
- Drug uptake [4]: Active
- Drug uptake [5]: Not Active
- Drug uptake [6]: 29 ng/g
- Drug uptake [7]: 18 ng
- Drug uptake [8]: 58 ng
- Drug uptake [9]: 2.1 ng/g
- Drug uptake [10]: 17 ng/g
